MEX-5 binding: C. elegans MEX-5 TCR-2 RNA binding activity | MEX-5/FITC-TCR2 RNA binding, fluorescence polarization; active compounds read low | activity score (negative = inhibition of binding), % at 10 µM | 300,000 compounds, 0.38% hits | AID 1832;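 active = inhibition past about -25% in most replicates, and total fluorescence under double the plate's negative control median, limit read from the data; inconclusive = replicates evenly split on the limit, or fluorescence at least double controls; inactive = too little inhibition in most replicates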;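 also: 0% = DMSO and -100% = 5 µM competing unlabeled TCR2 RNA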
Target sequence (Q9XUB2 whole entry, looked up): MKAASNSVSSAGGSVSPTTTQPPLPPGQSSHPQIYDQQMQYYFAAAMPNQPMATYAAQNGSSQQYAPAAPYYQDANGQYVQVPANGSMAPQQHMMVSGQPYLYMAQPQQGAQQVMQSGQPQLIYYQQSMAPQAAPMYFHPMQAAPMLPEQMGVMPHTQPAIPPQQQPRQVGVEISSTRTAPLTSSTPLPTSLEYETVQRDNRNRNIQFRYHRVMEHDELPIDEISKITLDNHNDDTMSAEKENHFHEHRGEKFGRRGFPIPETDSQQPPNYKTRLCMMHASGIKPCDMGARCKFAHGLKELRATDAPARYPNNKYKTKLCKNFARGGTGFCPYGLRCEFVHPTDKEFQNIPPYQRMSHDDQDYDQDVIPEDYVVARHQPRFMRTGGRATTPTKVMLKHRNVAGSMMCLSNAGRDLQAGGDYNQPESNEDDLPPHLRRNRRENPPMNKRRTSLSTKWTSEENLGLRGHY
EBV gp42 block: EBV gp42 inhibition | Q1HVG2 | Fluorescence polarization binding assay, mP read-out | inhibition, % (tested at 21.74 µM) | 220,000 compounds, 0.42% hits | AID 1085; in the data active = inhibition above about 50%
RanGTP-Impb inh: disruptors of Ran-importin-beta complex formation – biochemical, FRET, CFP-Ran, YFP-importin-beta, homogeneous, primary screen. inhibition, % (concentration not given with the values). AID 2216. cell-free CFP-Ran/YFP-importin-beta FRET ratio. 300,000 compounds, 1.1% hits;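 active = more than half of the replicate wells show a fall in the fluorescence ratio signal beyond about 16%, limit read from the data, passing the limit was not always enough; inconclusive = exactly half of the replicate wells pass the set limit; inactive = fewer than half of replicates pass the limit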;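 also: 0% = DMSO wells and 100% = Ran loaded with GDP instead of GTP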
Runt-CBFb FRET: Runt domain-CBFb interaction inhibition; Q01196+Q13951; Cerulean-Runt/Venus-CBFb FRET ratio 530/480, 1 h; inhibition, % at 20 µM; 220,000 compounds, 0.46% hits; AID 1496;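 active = inhibition over about 50% at 20 µM in the single-dose screen, limit read from the data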;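 also: 0% = DMSO wells and 100% = excess unlabeled CBFb competitor control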
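test system = Cerulean-Runt domain fusion protein, energy donor | probe or stimulus = Venus-CBFb binding partner, 100 nM | incubation = two 1 h room-temperature incubations shielded from light | detection = fluorescence energy transfer, 422 nm excitation, 530/480 nm emission | measure = loss of energy transfer signal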
LANA-H2B inh: blocks KSHV LANA binding to histone H2A/H2B | cell-free LANA-H2A/H2B peptide, fluorescence polarization | inhibition, % (concentration not given with the values) | 320,000 compounds, 0.6% hits | Q9QR71 | AID 2629; in the data active = inhibition mostly above about 10%, no sharp cut-off; inactive = mostly below about 6.7%
Runt-SMMHC FRET: Runt domain-CBFb-SMMHC interaction inhibition | Cerulean-Runt/Venus-CBFb-SMMHC FRET ratio 530/480, 1 h | inhibition, % at 20 µM | 220,000 compounds, 0.74% hits | Q01196+Q13951;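 active = mean inhibition across duplicate retests at 20 µM reaching about 50%, limit read from the data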;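 also: 0% = DMSO wells and 100% = wells with excess untagged CBFb-SMMHC; inhibitors lower the FRET ratio by blocking Runt binding to CBFb-SMMHC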
Numbers without * were called inactive; ? = inconclusive; · = not tested or not shown; ! = repeats disagree. Shown are actives, neighbours in structure and some others; about 2.4% of the full set was active somewhere.

SMILES | MEX-5 binding | EBV gp42 block | RanGTP-Impb inh | Runt-CBFb FRET | LANA-H2B inh | Runt-SMMHC FRET
COC1CCCCC1NCCc1ccccc1 (stereo unspecified) | -2 | -10 | 5 | -1 | 7 | -3
N#Cc1c(/N=C/c2c(O)n(Cc3ccco3)c(=O)[nH]c2=O)sc2c1CCCC2 | 4 | -14 | -5 | 23 | -1 | 28
Oc1ccc(C[C@H]2NCCc3cc(O)c(O)cc32)cc1O | -81* | · | ? | · | -4 | ·
Cc1ccc(OCCn2cccc2/C=C2/C(=O)NC(=O)N(Cc3ccco3)C2=O)cc1 | -4 | -23 | 3 | -2 | 7 | -16
CCOC(=O)c1ccc(N=Cc2c(O)n(-c3ccccc3F)c(=S)[nH]c2=O)cc1 | 1 | -20 | 0 | 6 | 2 | 4
Cc1c(N)c(C)c([N+](=O)[O-])c(C)c1[N+](=O)[O-] | 1 | -8 | 7 | -1 | -37 | 1
O=C(NCC(c1cccnc1)N1CCOCC1)Oc1ccccc1 (stereo unspecified) | -1 | -25 | ? | 2 | 1 | 0
Oc1ccc(CC2CC3CCN2CC3)cc1O (stereo unspecified) | -1 | -7 | -1 | -3 | -5 | 5
CCOC(=O)[C@]1(C#N)[C@@H]2C=CC(C(C)=O)=CN2[C@@H](C(N)=O)[C@@H]1c1ccsc1 | -53* | 71* | -1 | 1 | -5 | -6
CCCCn1c(O)c(/C=C/C=Nc2ccccc2)c(=O)[nH]c1=O | 31 | -225 | 41* | 47 | -12 | 64*
CN1CCN(c2ccc(S(C)(=O)=O)cc2[N+](=O)[O-])CC1 | 1 | -4 | 1 | -1 | 3 | -8
CCOC(=O)c1c(-n2c(C)cc(/C=C3\C(=O)NC(=O)N(C)C3=O)c2C)sc2c1CCCC2 | 1 | -15 | 0 | -13 | -3 | -186
CN(C)C(=O)O/N=C(\N)COc1ccc(C(C)(C)C)cc1 | 0 | -1 | -1 | 1 | 2 | 1
Cc1cc(C=O)c(C)n1C(C)C | 2 | -6 | 4 | -2 | -1 | 0
CCc1ccc(N2C(=O)NC(=O)/C(=C\c3cccn3CCOc3ccc(C(C)C)cc3)C2=O)cc1 | -36* | -3 | 4 | -169 | 3 | -105
CCOP(=O)(/C=C(\Cl)c1ccccc1)C(O)c1ccc(F)cc1 (stereo unspecified) | 3 | · | -3 | · | 3 | ·
C[C@H]1CC[C@@H]2[C@@H](C)[C@H]3[C@H](C[C@H]4[C@@H]5CC=C6C[C@@H](O[C@@H]7O[C@H](CO)[C@H](O)[C@H](O[C@@H]8O[C@H](CO)[C@@H](O)[C@H](O)[C@H]8O)[C@H]7O[C@@H]7O[C@@H](C)[C@H](O)[C@@H](O)[C@H]7O)CC[C@]6(C)[C@H]5CC[C@]34C)N2C1 | 3 | -36 | 17* | 8 | -5 | 24
O=C1NC(=O)N(Cc2ccccc2)C(=O)/C1=C/N1CCCc2ccccc21 | 25 | -1 | 30* | 17 | -1 | 18
COCCOC(=O)c1c(N)n(Cc2ccco2)c2nc3ccccc3nc12 | · | · | 19* | · | 4 | 74
C=CCn1c(O)c(/C(C)=N/N2CCCCC2)c(=O)[nH]c1=O | -1 | -5 | -4 | 4 | 8 | 2
COCCCNC(=O)c1c(N)n(Cc2ccco2)c2nc3ccccc3nc12 | -4 | 8 | 72* | 76* | 4 | 81*
COC(=O)C1=CO[C@H](C)[C@H]2CN3CC[C@@]4(C(=O)Nc5ccccc54)[C@@H]3C[C@H]12 | 1 | · | ? | · | -2 | ·
Cc1cc(N2CCCC2)ccc1C=C(C#N)C#N | ? | 85* | 0 | -86 | -1 | -162
CCP(=S)(CC)c1ccc(N(C)C)cc1 | -1 | -6 | -2 | 0 | -8 | 0
CCCC(=O)OCC[N+](C)(C)C | -1 | -9 | 0 | -2 | 20* | 3
O=C(NC(C(Cl)Cl)N1CCOCC1)c1ccccc1 (stereo unspecified) | 1 | -7 | 22* | -1 | 1 | -2
COC(=O)C1=C(c2ccc(F)cc2F)C[C@@H]2CC[C@H]1N2C(=O)NCC1CC1 | · | · | · | · | 10 | ·
CN1CCN(c2ccc([N+](=O)[O-])c3no[n+]([O-])c23)CC1 | -60* | 141* | -88 | -45 | 38* | -21
Cc1sc(-n2c(C)cc(C=C3C(=O)NC(=O)NC3=O)c2C)c(C#N)c1C | ? | -51 | 1 | 16 | 17* | 2

Compound activity from PubChem BioAssay.
